This note sets out measurements from ChEMBL document CHEMBL4196017, “Design, synthesis and identification of silicon-containing HCV NS5A inhibitors with pan-genotype activity” (Eur J Med Chem, 2018).

pEC50: −log10 of the molar value.

In data set [1] the test system is Mus musculus. The experiment in a line: Toxicity in ICR mouse assessed as triglyceride level at 150 mg/kg, po administered via gavage once daily for 14 days (reference value: 1.67 +/- 0.32 mmol/L). The data set is classed as organism-based. The settings on record: in vivo, 336 h.
Data set [2] relates to Mus musculus. The experiment in a line: Toxicity in ICR mouse assessed as total bile acid level at 150 mg/kg, po administered via gavage once daily for 14 days (reference value: 5.67 +/- 2.45 umol/L). The data set is classed as organism-based. Conditions: in vivo, 336 h.
For data set [3], the system named is Mus musculus. As to the kind of experiment: Toxicity in ICR mouse assessed as aspartate aminotransferase level in serum at 150 mg/kg, po administered via gavage once daily for 14 days (reference value: 111.44 +/- 32.76 U/L). The data set is classed as organism-based. The settings on record: in vivo, 336 h. An outline of the steps:
(§1)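 ICR mice, 5 males + 5 females per group, dosed by gavage once daily at 150 mg/kg (20 ml/kg) or vehicle for 14 days; killed after the 14th dose; blood from abdominal aorta under ether anaesthesia for hematology and clinical chemistry; mean ± SD, n = 10.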

The subject of data set [4] is Mus musculus. The experiment in a line: Toxicity in ICR mouse assessed as hemoglobin concentration at 150 mg/kg, po administered via gavage once daily for 14 days (reference value: 157.4 +/- 15.5 g/L). The format is organism-based. The settings on record: in vivo, 336 h. The method, boiled down: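 Haematology on abdominal aortic blood taken at necropsy under ether anaesthesia after 14 daily gavage doses (20 ml/kg) in ICR mice, 5 per sex per group, vehicle control. Parameters: WBC, RBC, haemoglobin, platelets, reticulocyte ratio and differential leukocyte counts; mean ± SD, n = 10.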

The subject of data set [5] is Mus musculus. As to the kind of experiment: Toxicity in ICR mouse assessed as alanine aminotransferase level in serum at 150 mg/kg, po administered via gavage once daily for 14 days (reference value: 28.33 +/- 9.89 U/L). Conditions: in vivo, 336 h. The format is organism-based. An outline of the steps: as §1
Data set [6] relates to Mus musculus. The experiment in a line: Toxicity in ICR mouse assessed as basophil level in serum at 150 mg/kg, po administered via gavage once daily for 14 days (reference value: 0.02 +/- 0.04%). The data set is classed as organism-based. Conditions: in vivo, 336 h. An outline of the steps:
as §1

In data set [7] the test system is Mus musculus. As to the kind of experiment: Toxicity in ICR mouse assessed as blood glucose level at 150 mg/kg, po administered via gavage once daily for 14 days (reference value: 3.64 +/- 0.79 umol/L). The format is organism-based. The settings on record: in vivo, 336 h. The method, boiled down: as §1
For data set [8], the target named is T1, Nonstructural protein 5A (Hepatitis C virus, UniProt Q5L478).
T1 sequence (Q5L478 whole entry): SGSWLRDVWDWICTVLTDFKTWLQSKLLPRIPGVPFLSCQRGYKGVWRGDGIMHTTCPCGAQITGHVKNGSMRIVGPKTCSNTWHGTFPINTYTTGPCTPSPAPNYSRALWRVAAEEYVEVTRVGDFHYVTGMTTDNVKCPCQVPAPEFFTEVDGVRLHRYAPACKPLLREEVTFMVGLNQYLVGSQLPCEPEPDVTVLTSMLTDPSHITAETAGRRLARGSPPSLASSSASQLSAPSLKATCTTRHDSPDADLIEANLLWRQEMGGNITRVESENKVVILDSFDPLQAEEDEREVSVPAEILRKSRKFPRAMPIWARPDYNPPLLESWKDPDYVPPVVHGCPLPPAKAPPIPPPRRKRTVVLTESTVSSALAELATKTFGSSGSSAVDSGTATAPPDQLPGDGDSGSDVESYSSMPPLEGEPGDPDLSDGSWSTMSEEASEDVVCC
As to the kind of experiment: Inhibition of NS5A in HCV genotype 6a. Also on record: species or system Hepatitis C virus subtype 6a.

Turning to `CC[Si](CC)(CC)c1ccc(N2[C@H](c3ccc(NC(=O)[C@@H]4CCCN4C(=O)[C@@H](NC(=O)OC)C(C)C)cc3)CC[C@H]2c2ccc(NC(=O)[C@@H]3CCCN3C(=O)[C@@H](NC(=O)OC)C(C)C)cc2)cc1`, the Activity in data set [1] came to 1.53 mmol/L; in data set [2], 10.5 µmol/L; in data set [3], 110.6 U/L; in data set [4] it was 154.6 g/L; in data set [5], 25.3 U/L; in data set [6] it was 0.02%. Moreover, the Activity in data set [7] came to 4.18 mmol/L.

Turning to `COC(=O)N[C@H](C(=O)N1CCC[C@H]1C(=O)Nc1ccc([C@@H]2CC[C@@H](c3ccc(NC(=O)[C@@H]4CCCN4C(=O)[C@@H](NC(=O)OC)C(C)C)cc3)N2c2ccc(C(C)(C)C)cc2)cc1)C(C)C` [OMBITASVIR], the negative-log EC50 (pEC50) in data set [8] is 10.26.

Broadly, the pEC50 is the negative decadic logarithm of the EC50, by convention in mol/L. A lower pEC50 goes with a high EC50.
